Values after ≈ are worked out from the molar mass of the structure shown.
What was measured:
Salmonella typhimurium [1] = assay: Mutagenic activity in Salmonella typhimurium TA102 at 0.312 to 5 mg/plate measured after incubation of upside down for 48 hrs in presence of liver S9 mixture; format: toxicity, organism-based; details: salmonella enterica subsp. enterica serovar typhimurium, s9, 48 h
How it was run: (§1)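 Plate incorporation trial (Trial I) with histidine-dependent auxotrophs. Revertant colonies are counted against the concurrent vehicle control. Each dose and each control, including negative, vehicle and positive reference mutagens, run in triplicate plates.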

Salmonella typhimurium [2] = assay: Mutagenic activity in Salmonella typhimurium TA1537 at 0.312 to 5 mg/plate preincubated for 20 mins before addition in presence of liver S9 mixture; format: toxicity, organism-based; details: salmonella enterica subsp. enterica serovar typhimurium
How it was run: (§2)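 Pre-incubation trial (Trial II) with histidine-dependent auxotrophs. Test solution is pre-incubated with bacterial suspension and S9 mix (10% v/v) or substitution buffer before plating on selective agar. Revertant colonies are counted against the concurrent vehicle control. Triplicate plates per dose and per control (negative, vehicle, positive reference mutagens).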

Salmonella typhimurium [3] = assay: Mutagenic activity in Salmonella typhimurium TA98 at 0.312 to 5 mg/plate measured after incubation of upside down for 48 hrs in absence of liver S9 mixture; format: toxicity, organism-based; details: salmonella enterica subsp. enterica serovar typhimurium; how it was run: as §1
Salmonella typhimurium [4] = assay: Mutagenic activity in Salmonella typhimurium TA98 at 0.312 to 5 mg/plate preincubated for 20 mins before addition in absence of liver S9 mixture; format: toxicity, organism-based; details: salmonella enterica subsp. enterica serovar typhimurium; how it was run: as §2
[5] = Cytotoxicity against human PZ-HPV-7 cells after 3 days MTT assay; format: functional, cell-based; details: 72 h
How it was run: (§3)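 Cells held as monolayers in DMEM with 10% supplement. Seeded in 96-well plates on day 0 at densities set by doubling time: 1 × 10⁴/mL for HeLa and NCI-69, 2 × 10⁴/mL for MCF-7, 3 × 10⁴/mL for PZ-HPV-7. Five dilutions (10⁻⁸–5 × 10⁻⁶ mol/l), freshly prepared, added for 72 h. Growth read by MTT (succinate dehydrogenase activity); IC50 derived.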

HeLa = assay: Cytotoxicity against human HeLa cells after 3 days MTT assay; format: functional, cell-based; details: 72 h; how it was run: as §3
Salmonella typhimurium [6] = assay: Mutagenic activity in Salmonella typhimurium TA102 at 0.312 to 5 mg/plate measured after incubation of upside down for 48 hrs in absence of liver S9 mixture; format: toxicity, organism-based; details: salmonella enterica subsp. enterica serovar typhimurium; how it was run: as §1
Salmonella typhimurium [7] = assay: Mutagenic activity in Salmonella typhimurium TA1535 at 0.312 to 5 mg/plate preincubated for 20 mins before addition in presence of liver S9 mixture; format: toxicity, organism-based; details: salmonella enterica subsp. enterica serovar typhimurium; how it was run: as §2
Salmonella typhimurium [8] = assay: Mutagenic activity in Salmonella typhimurium TA1537 at 0.312 to 5 mg/plate preincubated for 20 mins before addition in absence of liver S9 mixture; format: toxicity, organism-based; details: salmonella enterica subsp. enterica serovar typhimurium; how it was run: as §2
Salmonella typhimurium [9] = assay: Mutagenic activity in Salmonella typhimurium TA1537 at 0.312 to 5 mg/plate measured after incubation of upside down for 48 hrs in presence of liver S9 mixture; format: toxicity, organism-based; details: salmonella enterica subsp. enterica serovar typhimurium, s9, 48 h; how it was run: as §1
Salmonella typhimurium [10] = assay: Mutagenic activity in Salmonella typhimurium TA98 at 0.312 to 5 mg/plate preincubated for 20 mins before addition in presence of liver S9 mixture; format: toxicity, organism-based; details: salmonella enterica subsp. enterica serovar typhimurium; how it was run: as §2
NCI-H69 = assay: Cytotoxicity against human NCI-H69 cells after 3 days MTT assay; format: functional, cell-based; details: NCI-H69, 72 h; how it was run: as §3
Salmonella typhimurium [11] = assay: Mutagenic activity in Salmonella typhimurium TA100 at 0.312 to 5 mg/plate measured after incubation of upside down for 48 hrs in presence of liver S9 mixture; format: toxicity, organism-based; details: salmonella enterica subsp. enterica serovar typhimurium, s9, 48 h; how it was run: as §1
Salmonella typhimurium [12] = assay: Mutagenic activity in Salmonella typhimurium TA1535 at 0.312 to 5 mg/plate measured after incubation of upside down for 48 hrs in absence of liver S9 mixture; format: toxicity, organism-based; details: salmonella enterica subsp. enterica serovar typhimurium; how it was run: as §1
Salmonella typhimurium [13] = assay: Mutagenic activity in Salmonella typhimurium TA102 at 0.312 to 5 mg/plate preincubated for 20 mins before addition in presence of liver S9 mixture; format: toxicity, organism-based; details: salmonella enterica subsp. enterica serovar typhimurium; how it was run: as §2
Salmonella typhimurium [14] = assay: Mutagenic activity in Salmonella typhimurium TA100 at 0.312 to 5 mg/plate preincubated for 20 mins before addition in presence of liver S9 mixture; format: toxicity, organism-based; details: salmonella enterica subsp. enterica serovar typhimurium; how it was run: as §2
Salmonella typhimurium [15] = assay: Mutagenic activity in Salmonella typhimurium TA102 at 0.312 to 5 mg/plate preincubated for 20 mins before addition in absence of liver S9 mixture; format: toxicity, organism-based; details: salmonella enterica subsp. enterica serovar typhimurium; how it was run: as §2
L1210 [16] = assay: Antitumor activity against mouse L1210 cells xenografted in BDF-1 mouse assessed as increase in mean survival time at 1.5 mmol/kg, po qd for 2 weeks; format: functional
How it was run: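 Male BDF-1 mice inoculated intraperitoneally on day 0 with L1210 leukemia cells (1 × 10⁶/mL). Cells were kept in RPMI 1640 with 10% fetal bovine serum at 37 °C, 5% CO₂, subcultured once or twice weekly, and resuspended in PBS. Compounds were given orally, with maximum doses set from acute toxicity. Read-out was mean survival time versus untreated control.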

Salmonella typhimurium [17] = assay: Mutagenic activity in Salmonella typhimurium TA98 at 0.312 to 5 mg/plate measured after incubation of upside down for 48 hrs in presence of liver S9 mixture; format: toxicity, organism-based; details: salmonella enterica subsp. enterica serovar typhimurium, s9, 48 h; how it was run: as §1
Salmonella typhimurium [18] = assay: Mutagenic activity in Salmonella typhimurium TA100 at 0.312 to 5 mg/plate preincubated for 20 mins before addition in absence of liver S9 mixture; format: toxicity, organism-based; details: salmonella enterica subsp. enterica serovar typhimurium; how it was run: as §2
Salmonella typhimurium [19] = assay: Mutagenic activity in Salmonella typhimurium TA1537 at 0.312 to 5 mg/plate measured after incubation of upside down for 48 hrs in absence of liver S9 mixture; format: toxicity, organism-based; details: salmonella enterica subsp. enterica serovar typhimurium; how it was run: as §1
Salmonella typhimurium [20] = assay: Mutagenic activity in Salmonella typhimurium TA1535 at 0.312 to 5 mg/plate measured after incubation of upside down for 48 hrs in presence of liver S9 mixture; format: toxicity, organism-based; details: salmonella enterica subsp. enterica serovar typhimurium, s9, 48 h; how it was run: as §1
MCF7 = assay: Cytotoxicity against human MCF7 cells after 3 days MTT assay; format: functional, cell-based; details: MCF7, 72 h; how it was run: as §3
Salmonella typhimurium [21] = assay: Mutagenic activity in Salmonella typhimurium TA100 at 0.312 to 5 mg/plate measured after incubation of upside down for 48 hrs in absence of liver S9 mixture; format: toxicity, organism-based; details: salmonella enterica subsp. enterica serovar typhimurium; how it was run: as §1
Salmonella typhimurium [22] = assay: Mutagenic activity in Salmonella typhimurium TA1535 at 0.312 to 5 mg/plate preincubated for 20 mins before addition in absence of liver S9 mixture; format: toxicity, organism-based; details: salmonella enterica subsp. enterica serovar typhimurium; how it was run: as §2
L1210 [23] = assay: Antitumor activity against mouse L1210 cells xenografted in BDF-1 mouse assessed as increase in mean survival time at 0.080 mmol/kg, po administered 5 days in a week for 3 weeks
L1210 [24] = assay: Antitumor activity against mouse L1210 cells xenografted in BDF-1 mouse assessed as increase in mean survival time at 0.16 mmol/kg, po administered 5 days in a week for 3 weeks

Structure (SMILES)	Activity (Salmonella typhimurium [1])	Activity (Salmonella typhimurium [2])	Activity (Salmonella typhimurium [3])	Activity (Salmonella typhimurium [4])	IC50 [5] [µg/mL]	IC50 (HeLa) [µg/mL]	Activity (Salmonella typhimurium [6])	Activity (Salmonella typhimurium [7])	Activity (Salmonella typhimurium [8])	Activity (Salmonella typhimurium [9])	Activity (Salmonella typhimurium [10])	IC50 (NCI-H69) [µg/mL]	Activity (Salmonella typhimurium [11])	Activity (Salmonella typhimurium [12])	Activity (Salmonella typhimurium [13])	Activity (Salmonella typhimurium [14])	Activity (Salmonella typhimurium [15])	MST (L1210 [16]) [days]	Activity (Salmonella typhimurium [17])	Activity (Salmonella typhimurium [18])	further results
CCCCCOC(=O)Nc1nc(=O)n([C@@H]2O[C@H](C)[C@H]3OC(=O)O[C@H]32)cc1F	Non-toxic	Non-toxic	Non-toxic	Non-toxic	140 (≈ 363 µM)	0.08 (≈ 0.208 µM)	Non-toxic	Non-toxic	Non-toxic	Non-toxic	Non-toxic	180 (≈ 467 µM)	Non-toxic	Non-toxic	Non-toxic	Non-toxic	Non-toxic	17.3	Non-toxic	Non-toxic	Activity (Salmonella typhimurium [19]): Non-toxic; Activity (Salmonella typhimurium [20]): Non-toxic; IC50 (MCF7): 80 µg/mL (≈ 208 µM); Activity (Salmonella typhimurium [21]): Non-toxic; Activity (Salmonella typhimurium [22]): Non-toxic
CCCCCOC(=O)Nc1nc(=O)n([C@@H]2O[C@H](C)[C@@H](O)[C@H]2O)cc1F [CAPECITABINE]	Non-toxic	Non-toxic	Non-toxic	Non-toxic	160 (≈ 445 µM)	0.05 (≈ 0.139 µM)	Non-toxic	Non-toxic	Non-toxic	Non-toxic	Non-toxic	300 (≈ 835 µM)	Non-toxic	Non-toxic	Non-toxic	Non-toxic	Non-toxic	12.8	Non-toxic	Non-toxic	MST (L1210 [23]): 20.3 days; MST (L1210 [24]): 19.6 days; Activity (Salmonella typhimurium [19]): Non-toxic; Activity (Salmonella typhimurium [20]): Non-toxic; IC50 (MCF7): 710 µg/mL (≈ 1980 µM); Activity (Salmonella typhimurium [21]): Non-toxic; Activity (Salmonella typhimurium [22]): Non-toxic

From ChEMBL document CHEMBL2040809, “Synthesis and biological activity evaluation of cytidine-5'-deoxy-5-fluoro-N-[(alkoxy/aryloxy)] carbonyl-cyclic 2',3'-carbonates” (Eur J Med Chem, 2012)
